Experimental data published in ChEMBL document CHEMBL1914453, “1,1-Diarylalkenes as anticancer agents: dual inhibitors of tubulin polymerization and phosphodiesterase 4” (Bioorg Med Chem, 2011).

How the values were obtained:
[1] = Inhibition of tubulin polymerization at 10 uM after 60 mins by spectrophotometry
HCT-116 [2] = assay: Antitumor activity against human HCT116 cells xenografted in SCID mouse assessed as reduction in tumor volume at 20 mg/kg, ip qd measured twice weekly relative to control; format: functional; design: scale not given: the % may be the effect or the level left; details: route intraperitoneal
Summary of the method: (§1)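 Female SCID mice, 6–8 weeks old, inoculated s.c. in the right hind leg with 2 × 10⁶ HCT-116 cells in sterile PBS. On day 8, mice with 75–125 mm³ tumors were randomized and dosed ip in CMC-Tween vehicle (0.5% carboxymethylcellulose, 0.25% Tween 80 in water). Tumors were measured twice weekly by caliper, volume W² × L / 2, and compared with vehicle.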

PBMC = assay: Inhibition of LPS-induced TNFalpha production in human PBMC preincubated 1 hr prior to LPS stimulation measured after 18 to 20 hrs by ELISA; format: functional, cell-based
Summary of the method: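 PBMC were isolated by Ficoll-Hypaque density centrifugation and plated at 2 × 10⁵ cells in triplicate. Compounds in DMSO (0.25% final) were added 1 h before stimulation with LPS from S. abortus equi at 1 ng/ml. After 18–20 h at 37 °C in 5% CO₂, supernatant TNF-α was measured by ELISA. IC50 values are means of at least three determinations.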

HCT-116 [3] = assay: Cytotoxicity against human HCT116 cells assessed as reduction of [3H]thymidine incorporation after 72 hrs by scintillation counting; format: functional, cell-based
Summary of the method: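 HCT-116 cells were seeded 24 h before compound and treated with serial dilutions in triplicate for 72 h at 37 °C. [³H]thymidine (1 µCi per well) was added for the last 6 h, and incorporation was read by scintillation counting. IC50 came from nonlinear sigmoidal regression (top 100%, bottom 0%, variable slope). Values are means of at least three independent determinations, with SEM from the individual IC50s.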

Phosphodiesterase 4 = Phosphodiesterase 4 (Homo sapiens, UniProt P27815+Q08499+Q07343+Q08493); assay: Inhibition of human PDE4 expressed in U937 cells using [3H]cAMP as substrate after 30 mins; details: u-937
Summary of the method: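 PDE4 was purified from U937 human monocytic cells by gel filtration. Reactions ran in 50 mM Tris–HCl pH 7.5 with 5 mM MgCl₂, 1 µM cAMP and 10 nM [³H]-cAMP for 30 min at 30 °C. They were stopped by boiling, treated with snake venom (1 mg/ml) and separated on ion-exchange resin. Substrate consumption stayed below 15%. IC50 values are means of at least three determinations, with SEM.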

[4] = Inhibition of tubulin polymerization at 5 uM after 60 mins by spectrophotometry
HCT-116 [5] = assay: Antitumor activity against human HCT116 cells xenografted in SCID mouse assessed as tumor growth inhibition at 5 mg/kg, ip once every 4 days measured twice weekly relative to control; format: functional; details: HCT-116, ip, 96 h, route intraperitoneal, read-out: GI; summary of the method: as §1
[6] = Solubility of the compound at pH 5 after 4 hrs by UV-Vis spectrophotometry; format: physicochemical; details: buffer
Summary of the method: (§2)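 A suspension of about 1 mg/mL (0.5 mL) in pH 5.0 or pH 7.4 buffer was stirred at 400 rpm for 4 h and then filtered. Concentration was determined by UV-vis plate reading (200–400 nm) against standard curves for each compound. Replicate measurements were made at pH 5.0.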

Mus musculus = assay: Toxicity in SCID mouse xenografted with human HCT116 cells assessed as reduction in body weight at 20 mg/kg, ip once daily measured after day 19 relative to control; format: organism-based, HCT-116; design: dose 20 mg/kg, route intraperitoneal; scale not given: the % may be the effect or the level left; details: in vivo
Summary of the method: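 SCID mice carrying s.c. HCT-116 tumors were dosed ip at 20 mg/kg once daily in CMC-Tween vehicle (0.5% carboxymethylcellulose, 0.25% Tween 80) from day 8. Health was monitored daily and body weights were compared with the vehicle group.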

Plasma = assay: Stability in human plasma assessed as formation of (E/Z)-3-(3-Amino-4-methoxyphenyl)-3-(3-ethoxy-4- methoxyphenyl)acrylonitrile by LC-MS/MS analysis; format: ADME, cell-free
Summary of the method: (§3)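 Analogs were incubated in human plasma at 37 °C and sampled at 0, 0.5, 1, 2, 3, 4, 6, 8 and 24 h. Samples were quenched in acetonitrile with 0.1% formic acid and internal standard, centrifuged, and analysed by LC–MS/MS in MRM mode on a C18 monolithic column with an aqueous acetonitrile/0.1% formic acid gradient. Percentage remaining was taken from analyte/IS peak-area ratios relative to time zero.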

[7] = Solubility of the compound at pH 7.4 after 4 hrs by UV-Vis spectrophotometry; format: physicochemical; details: buffer; summary of the method: as §2
[8] = Stability in human plasma assessed as half life by LC-MS/MS analysis; format: ADME, cell-free; summary of the method: as §3
HCT-116 [9] = assay: Antitumor activity against human HCT116 cells xenografted in SCID mouse assessed as tumor growth inhibition at 20 mg/kg, ip once daily measured twice weekly relative to control; details: HCT-116, ip, 24 h, read-out: GI
[10] = Ratio of IC50 for human PDE4 expressed in U937 cells to IC50 for human HCT116 cells; design: species or system HCT-116

SMILES | inhibition [1] [%] | IC50 (Phosphodiesterase 4) [µM] | inhibition [4] [%] | solubility at 4 h [6] [µg/mL] | Stability (Plasma) | solubility at 4 h [7] [µg/mL] | half-life [8] [min] | Activity (HCT-116 [2]) [%] | IC50 (PBMC) [nM] | IC50 (HCT-116 [3]) [nM] | inhibition in vivo at 5 mg/kg (HCT-116 [5]) [%] | Activity (Mus musculus) [%] | inhibition in vivo at 20 mg/kg (HCT-116 [9]) [%] | Ratio IC50 [10]
CCOc1cc(C(=CC#N)c2cc(OC)cc(OC)c2)ccc1OC | 59 | 0.054 | 48 | – | – | – | – | 16 | 43 | 34 | – | – | – | –
CCc1c2c(nc3ccc(OC(=O)N4CCC(N5CCCCC5)CC4)cc13)-c1cc3c(c(=O)n1C2)COC(=O)[C@]3(O)CC [IRINOTECAN] | – | – | – | – | – | – | – | – | – | – | 85 | – | – | –
CCOc1cc(C(=CC#N)c2ccc(OC)c(N)c2)ccc1OC | 76 | 0.047 | 65 | < 3 | – | < 3 | – | – | 31 | 19 | – | – | – | –
COc1cc(OC)cc(C(=C(C)C)c2ccc(OC)c(O)c2)c1 | – | > 10 | – | – | – | – | – | – | 7000 | 970 | – | – | – | 10

Continued, in another order:

inhibition [1] [%] | IC50 (Phosphodiesterase 4) [µM] | inhibition [4] [%] | solubility at 4 h [6] [µg/mL] | Stability (Plasma) | solubility at 4 h [7] [µg/mL] | half-life [8] [min] | SMILES | Activity (HCT-116 [2]) [%] | IC50 (PBMC) [nM] | IC50 (HCT-116 [3]) [nM] | inhibition in vivo at 5 mg/kg (HCT-116 [5]) [%] | Activity (Mus musculus) [%] | inhibition in vivo at 20 mg/kg (HCT-116 [9]) [%] | Ratio IC50 [10]
70 | 0.4 | 59 | 356 | Stable | 205 | 3360 | CCOc1cc(C(=CC#N)c2ccc(OC)c(NC(=O)CN)c2)ccc1OC.Cl | – | 31 | 93 | – | 15 | 64 | –
– | 0.15 | – | 1040 | Stable | 405 | 1620 | CCOc1cc(C(=CC#N)c2ccc(OC)c(NC(=O)[C@H](C)N)c2)ccc1OC.Cl | – | 27 | 40 | – | – | – | –
